Values after ≈ are worked out from the molar mass of the structure shown. Active and inactive are the calls of the source. No cut-off for these calls is given here.
Key:
[1] = test system: Bacillus subtilis; assay: Antimicrobial activity against Bacillus subtilis at 15 ug after 24 hrs by disk diffusion method; type: functional; details: read-out: IZ
Method in brief: (§1)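 Inoculum made in 0.85% saline against McFarland standard, swabbed evenly onto nutrient agar; sterile filter-paper discs set equidistant and loaded with equal volumes of drug at varying amounts; zone of inhibition measured after 24 h at 37 °C; ciprofloxacin reference.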

[2] = test system: Pseudomonas aeruginosa; assay: Antimicrobial activity against Pseudomonas aeruginosa at 15 ug after 24 hrs by disk diffusion method; type: functional; details: read-out: IZ; method in brief: as §1
[3] = test system: Pseudomonas aeruginosa; assay: Antimicrobial activity against Pseudomonas aeruginosa at 20 ug after 24 hrs by disk diffusion method; type: functional; details: read-out: IZ; method in brief: as §1
[4] = test system: Pseudomonas aeruginosa; assay: Antimicrobial activity against Pseudomonas aeruginosa at 5 ug after 24 hrs by disk diffusion method; type: functional; details: read-out: IZ; method in brief: as §1
[5] = test system: Staphylococcus aureus; assay: Antimicrobial activity against Staphylococcus aureus at 20 ug after 24 hrs by disk diffusion method; type: functional; details: read-out: IZ; method in brief: as §1
[6] = test system: Salmonella typhimurium; assay: Antimicrobial activity against Salmonella Typhimurium at 20 ug after 24 hrs by disk diffusion method; type: functional, Salmonella enterica subsp. enterica serovar Typhimurium; details: Salmonella enterica, read-out: IZ; method in brief: as §1
[7] = test system: Klebsiella pneumoniae; assay: Antimicrobial activity against Klebsiella pneumoniae at 15 ug after 24 hrs by disk diffusion method; type: functional; details: read-out: IZ; method in brief: as §1
[8] = test system: Salmonella typhi; assay: Antimicrobial activity against Salmonella typhi by broth microdilution assay; type: functional, Salmonella enterica subsp. enterica serovar Typhi; details: Salmonella enterica
Method in brief: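 Broth microdilution in 96-well plates following the NCCLS 1997 protocol. Final inoculum was 10^5 cfu/mL, with a control organism run alongside. Plates were incubated at 35.7 °C in air for 18–20 h. MIC is the lowest concentration with no visible growth.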

[9] = test system: Klebsiella pneumoniae; assay: Antimicrobial activity against Klebsiella pneumoniae at 20 ug after 24 hrs by disk diffusion method; type: functional; details: read-out: IZ; method in brief: as §1
[10] = test system: Staphylococcus aureus; assay: Antimicrobial activity against Staphylococcus aureus at 5 ug after 24 hrs by disk diffusion method; type: functional; details: read-out: IZ; method in brief: as §1
[11] = test system: Klebsiella pneumoniae; assay: Antimicrobial activity against Klebsiella pneumoniae by broth microdilution assay; type: functional
Method in brief: (§2)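 Broth microdilution per NCCLS 1997 in 96-well plate; final inoculum 10^5 cfu/mL; incubated 35.7 °C in air 18–20 h; MIC read as lowest concentration with no visible growth.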

[12] = test system: Escherichia coli; assay: Antimicrobial activity against Escherichia coli at 15 ug after 24 hrs by disk diffusion method; type: functional; details: read-out: IZ; method in brief: as §1
[13] = test system: Klebsiella pneumoniae; assay: Antimicrobial activity against Klebsiella pneumoniae at 10 ug after 24 hrs by disk diffusion method; type: functional; details: read-out: IZ; method in brief: as §1
[14] = test system: Staphylococcus aureus; assay: Antimicrobial activity against Staphylococcus aureus by broth microdilution assay; type: functional; method in brief: as §2
[15] = test system: Salmonella typhimurium; assay: Antimicrobial activity against Salmonella Typhimurium at 10 ug after 24 hrs by disk diffusion method; type: functional, Salmonella enterica subsp. enterica serovar Typhimurium; details: Salmonella enterica, read-out: IZ; method in brief: as §1
[16] = test system: Bacillus subtilis; assay: Antimicrobial activity against Bacillus subtilis at 25 ug after 24 hrs by disk diffusion method; type: functional; details: read-out: IZ; method in brief: as §1
[17] = test system: Salmonella typhimurium; assay: Antimicrobial activity against Salmonella Typhimurium at 25 ug after 24 hrs by disk diffusion method; type: functional, Salmonella enterica subsp. enterica serovar Typhimurium; details: Salmonella enterica, read-out: IZ; method in brief: as §1
[18] = test system: Klebsiella pneumoniae; assay: Antimicrobial activity against Klebsiella pneumoniae at 25 ug after 24 hrs by disk diffusion method; type: functional; details: read-out: IZ; method in brief: as §1
[19] = test system: Bacillus subtilis; assay: Antimicrobial activity against Bacillus subtilis at 20 ug after 24 hrs by disk diffusion method; type: functional; details: read-out: IZ; method in brief: as §1
[20] = test system: Escherichia coli; assay: Antimicrobial activity against Escherichia coli at 20 ug after 24 hrs by disk diffusion method; type: functional; details: read-out: IZ; method in brief: as §1
[21] = test system: Pseudomonas aeruginosa; assay: Antimicrobial activity against Pseudomonas aeruginosa at 10 ug after 24 hrs by disk diffusion method; type: functional; details: read-out: IZ; method in brief: as §1
[22] = test system: Escherichia coli; assay: Antimicrobial activity against Escherichia coli at 25 ug after 24 hrs by disk diffusion method; type: functional; details: read-out: IZ; method in brief: as §1
[23] = test system: Pseudomonas aeruginosa; assay: Antimicrobial activity against Pseudomonas aeruginosa by broth microdilution assay; type: functional; method in brief: as §2
[24] = test system: Escherichia coli; assay: Antimicrobial activity against Escherichia coli at 10 ug after 24 hrs by disk diffusion method; type: functional; details: read-out: IZ; method in brief: as §1
[25] = test system: Staphylococcus aureus; assay: Antimicrobial activity against Staphylococcus aureus at 10 ug after 24 hrs by disk diffusion method; type: functional; details: read-out: IZ; method in brief: as §1
[26] = Inhibition of DNA gyrase assessed as conversion of relaxed pBR322 to supercoiled form
Method in brief: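 Supercoiling in 15 µL reactions: gyrase assay buffer, 150 ng relaxed pBR322, 2–3 µL purified DNA gyrase, 3 h at 37 °C (E. coli); stopped with 50% glycerol/0.25% bromophenol blue; 1% agarose in 1× TBE pH 8.3, 90 V 3 h; ethidium bromide stain; supercoiled band brightness by densitometry. Ciprofloxacin comparator.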

[27] = test system: Staphylococcus aureus; assay: Antimicrobial activity against Staphylococcus aureus at 25 ug after 24 hrs by disk diffusion method; type: functional; details: read-out: IZ; method in brief: as §1
[28] = test system: Klebsiella pneumoniae; assay: Antimicrobial activity against Klebsiella pneumoniae at 5 ug after 24 hrs by disk diffusion method; type: functional; details: read-out: IZ; method in brief: as §1
[29] = test system: Pseudomonas aeruginosa; assay: Antimicrobial activity against Pseudomonas aeruginosa at 25 ug after 24 hrs by disk diffusion method; type: functional; details: read-out: IZ; method in brief: as §1
[30] = test system: Bacillus subtilis; assay: Antimicrobial activity against Bacillus subtilis by broth microdilution assay; type: functional; method in brief: as §2
[31] = Inhibition of DNA gyrase assessed as pBR322 DNA relaxation at 5 uM
Method in brief: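 Relaxation without ATP: gyrase (60 nM) with supercoiled pBR322 DNA (6 nM) and drug at […] for 1 h at 37 °C; relaxation judged by gel. Ciprofloxacin, novobiocin and nalidixic acid comparators.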

[32] = test system: Salmonella typhimurium; assay: Antimicrobial activity against Salmonella Typhimurium at 5 ug after 24 hrs by disk diffusion method; type: functional, Salmonella enterica subsp. enterica serovar Typhimurium; details: Salmonella enterica, read-out: IZ; method in brief: as §1
[33] = test system: Staphylococcus aureus; assay: Antimicrobial activity against Staphylococcus aureus at 15 ug after 24 hrs by disk diffusion method; type: functional; details: read-out: IZ; method in brief: as §1
[34] = test system: Escherichia coli; assay: Antimicrobial activity against Escherichia coli by broth microdilution assay; type: functional; method in brief: as §2
[35] = test system: Escherichia coli; assay: Antimicrobial activity against Escherichia coli at 5 ug after 24 hrs by disk diffusion method; type: functional; details: read-out: IZ; method in brief: as §1
[36] = test system: Salmonella typhimurium; assay: Antimicrobial activity against Salmonella Typhimurium at 15 ug after 24 hrs by disk diffusion method; type: functional, Salmonella enterica subsp. enterica serovar Typhimurium; details: Salmonella enterica, read-out: IZ; method in brief: as §1

In the case of `O=C1c2ccccc2C(=O)C12Nc1ccc(Br)cc1[C@H]1OCCC[C@H]12`, the zone of inhibition at 15 µg/disc [1] is reported as 8 mm, the zone of inhibition at 15 µg/disc [2] is reported as 16 mm and the zone of inhibition at 20 µg/disc [3] is reported as 20 mm. The zone of inhibition at 5 µg/disc [4] was 10 mm, the zone of inhibition at 20 µg/disc [5] was 12 mm and the zone of inhibition at 20 µg/disc [6] was 14 mm. It also gave a zone of inhibition at 15 µg/disc [7] of 13 mm, an MIC50 [8] of 1.64 mg/L (≈ 4.12 µM) and an MIC90 [8] of 2.5 mg/L (≈ 6.28 µM). It also gave a zone of inhibition at 20 µg/disc [9] of 14 mm, a zone of inhibition at 5 µg/disc [10] of 8 mm and an MIC50 [11] of 0.25 mg/L (≈ 0.628 µM). It also gave an MIC90 [11] of 4 mg/L (≈ 10 µM), a zone of inhibition at 15 µg/disc [12] of 10 mm and a zone of inhibition at 10 µg/disc [13] of 10 mm. The MIC50 [14] was 64 mg/L (≈ 161 µM), the MIC90 [14] was 64 mg/L (≈ 161 µM) and the zone of inhibition at 10 µg/disc [15] was 10 mm. It also gave a zone of inhibition at 25 µg/disc [16] of 10 mm, a zone of inhibition at 25 µg/disc [17] of 16 mm and a zone of inhibition at 25 µg/disc [18] of 16 mm. It also gave a zone of inhibition at 20 µg/disc [19] of 9 mm, a zone of inhibition at 20 µg/disc [20] of 12 mm and a zone of inhibition at 10 µg/disc [21] of 14 mm. For the same compound, the zone of inhibition at 25 µg/disc [22] was 13 mm, the MIC50 [23] was 1 mg/L (≈ 2.51 µM) and the MIC90 [23] was 8 mg/L (≈ 20.1 µM). The zone of inhibition at 10 µg/disc [24] was 9 mm, the zone of inhibition at 10 µg/disc [25] was 9 mm and the Activity [26] was “Active”. It also gave a zone of inhibition at 25 µg/disc [27] of 14 mm, a zone of inhibition at 5 µg/disc [28] of 8 mm and a zone of inhibition at 25 µg/disc [29] of 23 mm. The MIC50 [30] was 5 mg/L (≈ 12.6 µM), the MIC90 [30] was 5 mg/L (≈ 12.6 µM) and the Activity [31] was “inactive”. It also gave a zone of inhibition at 5 µg/disc [32] of 8 mm, a zone of inhibition at 15 µg/disc [33] of 10 mm and an MIC50 [34] of 2 mg/L (≈ 5.02 µM). It also gave an MIC90 [34] of 4 mg/L (≈ 10 µM), a zone of inhibition at 5 µg/disc [35] of 8 mm and a zone of inhibition at 15 µg/disc [36] of 13 mm.
